Assays:
[1] = molecular target: T1, Epithelial discoidin domain-containing receptor 1 (Homo sapiens, UniProt Q08345); test: Inhibition of recombinant human GST-tagged DDR1 catalytic domain (440 to 876 residues) expressed in baculovirus expression system using Fluorescein-poly GAT as substrate incubated for 1 hr in presence of ATP by LanthaScreen Eu kinase assay
[2] = molecular target: Mast/stem cell growth factor receptor Kit (Homo sapiens, UniProt P10721); test: Inhibition of human recombinant His-tagged c-Kit cytoplasmic domain (544 to 976 residues) expressed in baculovirus expression system using Ser/Thr 6 peptide as substrate after 1 hr in presence of 300 uM ATP by FRET based Z'-LYTE assay
[3] = molecular target: T1, Epithelial discoidin domain-containing receptor 1; test: Inhibition of human wild type partial length DDR1 (R565 to V876 residues) expressed in bacterial expression system assessed as residual enzyme activity at 200 nM after 1 hr by Kinomescan method relative to control
[4] = molecular target: T2, Calcium/calmodulin-dependent protein kinase type 1D (Homo sapiens, UniProt Q8IU85); test: Inhibition of wild-type human partial length CAMK1D (M1 to K299 residues) expressed in bacterial expression system assessed as residual enzyme activity at 200 nM after 1 hr by Kinomescan method relative to control
Target sequence in this assay (Q8IU85 whole entry, looked up, the tested form may be a part): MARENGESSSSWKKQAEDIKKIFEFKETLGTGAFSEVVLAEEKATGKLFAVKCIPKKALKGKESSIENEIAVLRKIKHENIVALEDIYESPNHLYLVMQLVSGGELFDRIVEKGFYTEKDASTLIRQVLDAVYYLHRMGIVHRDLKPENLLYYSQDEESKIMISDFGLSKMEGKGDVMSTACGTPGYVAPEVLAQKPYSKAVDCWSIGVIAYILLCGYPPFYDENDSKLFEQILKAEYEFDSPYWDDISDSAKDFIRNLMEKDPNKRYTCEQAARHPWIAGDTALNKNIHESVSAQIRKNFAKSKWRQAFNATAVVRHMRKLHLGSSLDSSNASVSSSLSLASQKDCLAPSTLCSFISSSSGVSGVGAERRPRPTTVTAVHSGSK

[5] = molecular target: Dual specificity protein kinase CLK4 (Homo sapiens, UniProt Q9HAZ1); test: Inhibition of wild-type human partial length CLK4 (R135 to K481 residues) expressed in bacterial expression system assessed as enzyme residual activity at 200 nM after 1 hr by Kinomescan method relative to control
[6] = molecular target: T1, Epithelial discoidin domain-containing receptor 1; test: Binding affinity to wild type human partial length DDR1 (R565 to V876 residues) expressed in bacterial expression system after 1 hr by Kinomescan method
Summary of the method: (§1)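 KINOMEscan binding; Kd determined for DDR1 and the off-target kinases DDR2, CAMK1D, CLK4 and TTK.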

[7] = molecular target: T3, Discoidin domain-containing receptor 2 (Homo sapiens, UniProt Q16832); test: Binding affinity to wild type human partial length DDR2 (V555 to E855 residues) expressed in mammalian expression system after 1 hr by Kinomescan method; summary of the method: as §1
T3 sequence (Q16832 whole entry): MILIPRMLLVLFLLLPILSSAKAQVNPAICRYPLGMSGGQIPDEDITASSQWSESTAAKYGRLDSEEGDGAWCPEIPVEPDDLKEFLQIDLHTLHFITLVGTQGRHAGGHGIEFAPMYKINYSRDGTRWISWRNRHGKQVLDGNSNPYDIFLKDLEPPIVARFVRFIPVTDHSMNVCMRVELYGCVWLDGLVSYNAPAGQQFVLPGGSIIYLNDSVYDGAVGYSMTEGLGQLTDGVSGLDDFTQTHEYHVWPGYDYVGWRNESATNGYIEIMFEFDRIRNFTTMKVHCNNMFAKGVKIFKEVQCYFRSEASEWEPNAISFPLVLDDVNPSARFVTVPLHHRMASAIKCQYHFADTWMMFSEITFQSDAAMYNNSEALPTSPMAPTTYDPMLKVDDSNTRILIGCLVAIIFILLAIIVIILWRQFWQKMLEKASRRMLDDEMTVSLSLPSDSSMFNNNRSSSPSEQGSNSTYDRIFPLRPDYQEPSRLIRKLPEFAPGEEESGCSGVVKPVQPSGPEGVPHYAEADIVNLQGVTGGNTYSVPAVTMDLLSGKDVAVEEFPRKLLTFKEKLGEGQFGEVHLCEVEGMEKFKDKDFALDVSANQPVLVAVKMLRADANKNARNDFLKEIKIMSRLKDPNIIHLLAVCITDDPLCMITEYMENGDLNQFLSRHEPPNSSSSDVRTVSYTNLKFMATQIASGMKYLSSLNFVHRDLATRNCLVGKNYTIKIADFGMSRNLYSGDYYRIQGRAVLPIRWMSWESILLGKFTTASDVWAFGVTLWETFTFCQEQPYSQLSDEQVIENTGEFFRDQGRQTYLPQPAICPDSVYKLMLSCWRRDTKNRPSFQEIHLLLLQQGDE

[8] = molecular target: T2, Calcium/calmodulin-dependent protein kinase type 1D; test: Binding affinity to wild-type human partial length CAMK1D (M1 to K299 residues) expressed in bacterial expression system after 1 hr by Kinomescan method; summary of the method: as §1
Target sequence in this assay (Q8IU85 whole entry, the tested form may be a part): as the sequence (Q8IU85 whole entry, looked up, the tested form may be a part) above

[9] = molecular target: T4, Dual specificity protein kinase TTK (Homo sapiens, UniProt P33981); test: Binding affinity to wild-type human partial length TTK (N505 to V798 residues) expressed in bacterial expression system after 1 hr by Kinomescan method; summary of the method: as §1
T4 sequence (P33981 whole entry): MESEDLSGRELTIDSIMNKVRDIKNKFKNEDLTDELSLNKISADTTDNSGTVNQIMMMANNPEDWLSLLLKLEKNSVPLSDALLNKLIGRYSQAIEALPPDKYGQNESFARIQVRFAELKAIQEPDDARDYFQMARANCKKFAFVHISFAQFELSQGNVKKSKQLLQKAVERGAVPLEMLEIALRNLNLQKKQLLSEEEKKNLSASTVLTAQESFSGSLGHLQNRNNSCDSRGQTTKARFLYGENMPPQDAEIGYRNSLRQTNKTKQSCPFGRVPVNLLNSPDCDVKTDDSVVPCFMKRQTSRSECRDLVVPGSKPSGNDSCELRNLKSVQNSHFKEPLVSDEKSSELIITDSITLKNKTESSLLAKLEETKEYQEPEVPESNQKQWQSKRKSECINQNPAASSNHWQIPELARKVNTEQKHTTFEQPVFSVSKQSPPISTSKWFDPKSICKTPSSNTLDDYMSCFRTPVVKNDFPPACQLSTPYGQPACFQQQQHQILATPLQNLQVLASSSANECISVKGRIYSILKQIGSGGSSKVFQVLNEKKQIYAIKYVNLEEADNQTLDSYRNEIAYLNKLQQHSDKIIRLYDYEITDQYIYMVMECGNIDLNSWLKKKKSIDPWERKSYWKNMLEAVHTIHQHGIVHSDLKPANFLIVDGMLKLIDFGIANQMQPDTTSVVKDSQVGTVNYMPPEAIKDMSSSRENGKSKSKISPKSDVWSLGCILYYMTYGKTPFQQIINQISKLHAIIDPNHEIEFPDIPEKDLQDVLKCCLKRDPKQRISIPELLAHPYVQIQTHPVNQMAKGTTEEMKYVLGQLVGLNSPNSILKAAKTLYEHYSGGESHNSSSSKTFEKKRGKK

NCI-H1299 [10] = test: Antimigratory activity against human H1299 cells assessed as reduction in wound closure at 2.5 uM after 24 hrs by bright field microscopic based wound healing assay relative to control; format: functional; settings: NCI-H1299, 24 h
Summary of the method: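 Wound healing (scratch) migration assay in H1299 cells at 1.25, 2.5 and 5.0 μM; wound closure compared with blank control groups.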

NCI-H1299 [11] = test: Antiinvasive activity against human H1299 cells at 2.5 uM after 24 hrs by crystal violet staining based transwell assay relative to control; format: functional; settings: NCI-H1299, 24 h
Summary of the method: (§2)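 H1299 NSCLC cells; transwell invasion assay over 24 h with compound at 1.25, 2.5 and 5.0 μM; invasion expressed relative to blank control.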

NCI-H1299 [12] = test: Antiinvasive activity against human H1299 cells at 5 uM after 24 hrs by crystal violet staining based transwell assay relative to control; format: functional; settings: NCI-H1299, 24 h; summary of the method: as §2

T1 sequence (Q08345 whole entry, the tested form may be a part): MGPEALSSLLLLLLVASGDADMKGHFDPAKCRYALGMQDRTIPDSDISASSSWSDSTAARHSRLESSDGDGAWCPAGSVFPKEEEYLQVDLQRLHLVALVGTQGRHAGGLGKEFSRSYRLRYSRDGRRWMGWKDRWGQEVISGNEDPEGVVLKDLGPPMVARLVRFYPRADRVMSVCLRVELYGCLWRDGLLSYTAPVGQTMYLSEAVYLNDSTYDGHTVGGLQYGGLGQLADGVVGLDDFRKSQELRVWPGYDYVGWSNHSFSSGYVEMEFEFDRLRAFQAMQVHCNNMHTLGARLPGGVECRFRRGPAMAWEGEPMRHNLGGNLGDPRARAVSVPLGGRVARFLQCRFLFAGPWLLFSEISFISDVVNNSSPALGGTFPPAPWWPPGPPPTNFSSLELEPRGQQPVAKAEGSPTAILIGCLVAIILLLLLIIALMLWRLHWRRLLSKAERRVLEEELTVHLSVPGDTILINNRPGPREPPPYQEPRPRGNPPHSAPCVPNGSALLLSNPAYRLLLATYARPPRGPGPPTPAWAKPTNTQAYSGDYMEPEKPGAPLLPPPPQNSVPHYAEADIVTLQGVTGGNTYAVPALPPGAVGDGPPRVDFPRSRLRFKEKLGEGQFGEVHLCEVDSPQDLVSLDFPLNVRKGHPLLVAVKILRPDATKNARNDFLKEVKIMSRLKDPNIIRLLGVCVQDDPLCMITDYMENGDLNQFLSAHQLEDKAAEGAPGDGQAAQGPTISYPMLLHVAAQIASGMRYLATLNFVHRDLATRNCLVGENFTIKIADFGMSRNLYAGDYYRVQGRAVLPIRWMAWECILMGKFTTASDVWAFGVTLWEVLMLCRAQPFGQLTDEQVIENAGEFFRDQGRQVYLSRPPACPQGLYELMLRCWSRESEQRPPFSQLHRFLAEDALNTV
Mast/stem cell growth factor receptor Kit, sequence (P10721 whole entry, the tested form may be a part): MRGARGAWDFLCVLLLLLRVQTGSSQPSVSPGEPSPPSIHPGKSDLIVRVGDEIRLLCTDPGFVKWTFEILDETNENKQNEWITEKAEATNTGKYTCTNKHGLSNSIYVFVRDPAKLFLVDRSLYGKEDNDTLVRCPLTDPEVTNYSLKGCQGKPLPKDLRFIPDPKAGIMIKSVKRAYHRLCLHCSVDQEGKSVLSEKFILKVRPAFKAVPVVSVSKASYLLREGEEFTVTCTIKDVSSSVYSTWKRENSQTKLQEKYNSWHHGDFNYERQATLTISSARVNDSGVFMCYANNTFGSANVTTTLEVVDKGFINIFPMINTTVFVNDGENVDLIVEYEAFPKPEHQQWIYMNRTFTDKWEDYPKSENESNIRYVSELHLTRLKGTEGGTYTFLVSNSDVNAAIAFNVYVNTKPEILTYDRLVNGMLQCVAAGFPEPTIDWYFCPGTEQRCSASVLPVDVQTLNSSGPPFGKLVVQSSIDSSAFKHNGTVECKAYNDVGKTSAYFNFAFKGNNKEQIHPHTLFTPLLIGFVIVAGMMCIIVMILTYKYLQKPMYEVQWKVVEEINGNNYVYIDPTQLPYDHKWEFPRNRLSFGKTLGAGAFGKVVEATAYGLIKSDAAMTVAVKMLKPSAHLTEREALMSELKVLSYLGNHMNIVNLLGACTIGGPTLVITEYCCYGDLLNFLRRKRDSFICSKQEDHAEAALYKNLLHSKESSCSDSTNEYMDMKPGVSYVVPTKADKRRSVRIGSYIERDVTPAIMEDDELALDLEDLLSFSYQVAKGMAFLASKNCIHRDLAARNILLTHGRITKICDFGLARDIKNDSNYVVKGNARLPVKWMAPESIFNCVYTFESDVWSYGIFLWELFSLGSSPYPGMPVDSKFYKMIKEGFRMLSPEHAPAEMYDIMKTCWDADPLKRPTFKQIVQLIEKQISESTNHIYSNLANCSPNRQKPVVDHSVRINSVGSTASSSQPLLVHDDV
Dual specificity protein kinase CLK4, sequence (Q9HAZ1 whole entry, looked up, the tested form may be a part): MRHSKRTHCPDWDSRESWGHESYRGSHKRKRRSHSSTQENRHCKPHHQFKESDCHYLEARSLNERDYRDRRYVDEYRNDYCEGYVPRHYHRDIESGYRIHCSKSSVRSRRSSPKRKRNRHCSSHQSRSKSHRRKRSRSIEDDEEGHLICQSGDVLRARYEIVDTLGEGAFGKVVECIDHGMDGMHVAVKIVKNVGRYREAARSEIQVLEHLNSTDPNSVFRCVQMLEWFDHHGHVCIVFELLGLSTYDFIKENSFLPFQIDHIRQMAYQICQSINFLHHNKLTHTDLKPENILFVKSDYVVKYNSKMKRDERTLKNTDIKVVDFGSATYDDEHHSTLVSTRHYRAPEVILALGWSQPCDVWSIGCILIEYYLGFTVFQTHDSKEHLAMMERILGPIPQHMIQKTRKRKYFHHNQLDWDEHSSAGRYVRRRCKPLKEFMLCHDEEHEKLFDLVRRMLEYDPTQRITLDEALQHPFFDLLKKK

In the case of `CCc1ccc(C(=O)Nc2cc(F)cc(C(F)(F)F)c2)cc1-c1cc(C)cc(-c2cnc3cnccn23)c1`, the IC50 [1] is reported as 23.8 nM, the IC50 [2] is reported as > 10000 nM and the Activity [3] is reported as 0%. For the same compound, the Activity [4] was 0.9%, the Activity [5] was 1.8% and the Kd [6] was 7.8 nM. For the same compound, the Kd [7] was 86 nM, the Kd [8] was > 1000 nM and the Kd [9] was > 1000 nM. For the same compound, the inhibition at 2.5 µM (NCI-H1299 [10]) was 60%, the inhibition at 2.5 µM (NCI-H1299 [11]) was 50% and the inhibition at 5 µM (NCI-H1299 [12]) was 71%.

— ChEMBL document CHEMBL4342493, “Design and Optimization of 3'-(Imidazo[1,2-a]pyrazin-3-yl)-[1,1'-biphenyl]-3-carboxamides as Selective DDR1 Inhibitors” (ACS Med Chem Lett, 2020)
